Assay results reported in ChEMBL document CHEMBL4425108, “A Selective and Slowly Reversible Inhibitor of l-Type Amino Acid Transporter 1 (LAT1) Potentiates Antiproliferative Drug Efficacy in Cancer Cells” (J Med Chem, 2016).

Tests used:
[1] = biological target: Large neutral amino acids transporter small subunit 1 (Homo sapiens, UniProt Q01650); experiment: Inhibition of LAT1 in human MCF7 cells assessed as potentiation of cisplatin-induced antiproliferative activity by measuring reduction in cell viability at 100 uM measured after 48 hrs by resazurin dye-based fluorimetric analysis
Outline: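 MCF-7 cells seeded 2 × 10^4/well on collagen-coated plates, treated one day later in growth medium with inhibitor (25 or 100 µM) plus bestatin or cisplatin (100 µM) for up to 3 days. Viability read daily by resazurin fluorescence (ex 560/em 590 nm). Viability is treated relative to untreated control. Mean ± SD, n=3.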

[2] = biological target: T1, Large neutral amino acids transporter small subunit 2 (Homo sapiens) (UniProt Q9UHI5); experiment: Competitive inhibition of [14C]-L-alanine uptake at LAT2 in human MCF7 cells at 100 uM preincubated for 10 mins followed by addition of substrate measured during 5 mins by liquid scintillation counting; assay type: cell-based
T1 sequence (whole entry): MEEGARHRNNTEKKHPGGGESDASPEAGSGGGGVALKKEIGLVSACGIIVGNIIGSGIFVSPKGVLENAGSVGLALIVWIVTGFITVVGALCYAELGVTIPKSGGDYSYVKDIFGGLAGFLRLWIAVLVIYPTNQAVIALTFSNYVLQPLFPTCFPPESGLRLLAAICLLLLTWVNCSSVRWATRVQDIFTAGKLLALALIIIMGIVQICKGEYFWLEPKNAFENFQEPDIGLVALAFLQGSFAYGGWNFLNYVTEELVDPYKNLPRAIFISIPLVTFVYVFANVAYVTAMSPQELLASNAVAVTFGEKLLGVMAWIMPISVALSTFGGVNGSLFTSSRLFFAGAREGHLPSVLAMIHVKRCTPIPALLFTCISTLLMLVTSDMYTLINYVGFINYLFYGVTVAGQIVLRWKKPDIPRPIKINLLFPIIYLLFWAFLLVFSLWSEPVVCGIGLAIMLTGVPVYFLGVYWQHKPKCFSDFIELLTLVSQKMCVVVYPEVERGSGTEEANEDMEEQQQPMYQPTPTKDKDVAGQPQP
Outline: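 MCF-7 cells were seeded at 1 × 10^5 cells/well and used one day later. Cells were washed and pre-incubated 10 min at 37 °C in HEPES-buffered HBSS (choline chloride, pH 7.4). Uptake of 10.0 µM [14C]-L-alanine ran 5 min at 37 °C with test agent (1–1000 µM) or DMSO blank. Cells were then given three ice-cold washes, lysed in 0.1 M NaOH and counted by liquid scintillation; n=3.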

[3] = Tmax in mouse liver at 23 umol/kg, ip administered as bolus by LC-MS analysis; assay type: ADME, organism-based
Outline: (§1)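 Adult male mice (25 ± 5 g) given a single i.p. bolus of 23 µmol/kg, dosing solution 1.36 mM in 10% (v/v) DMSO, 20% (w/v) hydroxypropyl-β-cyclodextrin, 0.9% NaCl in water. Decapitation at time points 10–480 min; plasma, brain, liver, prostate, kidney, heart collected. Acetonitrile precipitation with repaglinide internal standard, LC-MS (ESI positive). tmax and t½β taken from concentration-time data; mean ± SEM, n=3.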

[4] = fCmax in mouse brain at 23 umol/kg, ip administered as bolus by LC-MS analysis; assay type: ADME, organism-based; conditions: in vivo
Outline: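 Male mice (25 ± 5 g) dosed i.p. as a bolus at 23 µmol/kg in DMSO/hydroxypropyl-β-cyclodextrin/saline vehicle, sampled at time points 10–480 min; plasma and tissue homogenates (1:3 water) analysed by LC-MS. […] Mean ± SEM.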

[5] = Tmax in mouse prostate at 23 umol/kg, ip administered as bolus by LC-MS analysis; assay type: ADME, organism-based, Prostate gland; outline: as §1

Sequence of Large neutral amino acids transporter small subunit 1 (Q01650 whole entry): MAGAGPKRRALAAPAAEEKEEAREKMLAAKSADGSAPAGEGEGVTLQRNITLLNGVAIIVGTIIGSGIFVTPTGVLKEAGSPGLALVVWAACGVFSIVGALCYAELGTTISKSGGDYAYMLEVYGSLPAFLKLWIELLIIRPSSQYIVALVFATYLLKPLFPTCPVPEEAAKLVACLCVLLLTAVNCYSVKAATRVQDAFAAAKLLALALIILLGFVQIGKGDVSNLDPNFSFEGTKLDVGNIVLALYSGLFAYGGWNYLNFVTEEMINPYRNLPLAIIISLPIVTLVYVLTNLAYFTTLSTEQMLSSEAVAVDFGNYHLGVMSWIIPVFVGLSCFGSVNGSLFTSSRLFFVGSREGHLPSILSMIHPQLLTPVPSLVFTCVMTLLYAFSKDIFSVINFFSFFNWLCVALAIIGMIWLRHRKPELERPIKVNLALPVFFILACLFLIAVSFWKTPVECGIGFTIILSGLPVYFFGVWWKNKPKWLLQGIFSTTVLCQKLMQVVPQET

CNC(=O)COc1ccc(-c2c(C#N)c(NC(=O)c3cccc(C[C@H](N)C(=O)O)c3)n3c(nc4ccccc43)c2C#N)cc1
Activity [1]: 60.4% | inhibition [2]: 3.93% | Tmax [3]: 10 min | fCmax [4]: 0.02 nmol/g | Tmax [5]: 30 min
